Calls of active or inactive are those of the source. The rule behind the calls is not given here.
Tests used:
DLD-1 [1] = experiment: Antitumor activity against Pgp expressing multidrug resistant human DLD1 cells xenografted SCID mouse assessed as tumor growth at 20 mg/kg, iv administered for 3 days after 167 days; format: functional, organism-based; parameters: dose 20 mg/kg
Method in brief: (§1)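 Female SCID mice (6-8 weeks), 5 per treated group, 10 untreated controls, bearing DLD-1 (Pgp+) human colon xenografts. Dosing was iv by tail vein from day 5 after implant, ×3. Stock was 30 mg/mL in Tween-80/ethanol 1:1, diluted in 0.9% saline. Caliper volume V=0.4·l·w² every 3-4 days. Growth delay was time to 600 mm3, interpolated from log(volume) vs time. Cox-Mantel test was used versus control. Cure meant no palpable tumor on day 167.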

[2] = Cytotoxicity against paclitaxel resistant human 1A9PTX22 cells expressing class 1 beta-tubulin mutant after 72 hrs; format: functional, cell-based; details: 1A9/ptx-22, 72 h
[3] = Cytotoxicity against paclitaxel resistant human 1A9PTX10 cells expressing class 1 beta-tubulin mutant after 72 hrs; format: functional, cell-based; details: 1A9/ptx-10, 72 h
[4] = Cytotoxicity against multidrug resistant Pgp expressing human NCI/ADR cells after 72 hrs by sulforhodamine B test; format: functional, cell-based; details: NCI/ADR-RES
[5] = Cytotoxicity against multidrug resistant Pgp expressing human LCC6 cells after 72 hrs by sulforhodamine B test; format: functional, cell-based; details: LCC-6, 72 h
A2780 = experiment: Cytotoxicity against human A2780 cells after 72 hrs; format: functional, cell-based; details: A2780, 72 h
DLD-1 [6] = experiment: Antitumor activity against Pgp expressing multidrug resistant human DLD1 cells xenografted SCID mouse assessed as tumor growth delay at 20 mg/kg, iv administered for 3 days; format: functional; method in brief: as §1
Mus musculus = experiment: Toxicity in Pgp expressing multidrug resistant human DLD1 cells xenografted SCID mouse at 20 mg/kg, iv administered for 3 days; format: organism-based, DLD-1; parameters: dose 20 mg/kg, route intravenous; details: in vivo, 72 h
Method in brief: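 Female SCID mice with DLD-1 (Pgp+) colon xenografts, 5 per group. Dosing was iv by tail vein, 20 mg/kg ×3 from day 5 post-implant, in Tween-80/ethanol diluted with saline. Toxicity was counted as animals that died or lost more than 20% body weight.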

MCF7 [7] = experiment: Cytotoxicity against Pgp deficient human MCF7 cells after 72 hrs by sulforhodamine B test; format: functional, cell-based; details: MCF7, 72 h
[8] = Cytotoxicity against Pgp deficient human LCC6 cells after 72 hrs by sulforhodamine B test; format: functional, cell-based; details: C6, 72 h
C6 = experiment: Resistance index, Ratio of IC50 for multidrug resistant Pgp expressing human LCC6 cells to IC50 for Pgp deficient human LCC6 cells; format: functional; parameters: reference not given here
Bos taurus [9] = species: Bos taurus; experiment: Induction of calf brain tubulin polymerization at 10 uM in absence of GTP by spectrophotometric assay
Bos taurus [10] = species: Bos taurus; experiment: Induction of calf brain tubulin polymerization at 10 uM by spectrophotometric assay
Method in brief: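 Calf brain microtubule protein diluted to 1 mg/mL in MES buffer with 3 M glycerol; taxoid at 10 µM. Assembly followed at 37 °C as turbidity change at 350 nm. 6 mM CaCl2 added after 50 min to follow depolymerization. Tubulin is 85% of the protein. Runs used either centrifuged tubulin or tubulin used as stored, with 1 mM GTP in some runs.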

MCF7 [11] = experiment: Resistance index, Ratio of IC50 for multidrug resistant Pgp expressing human NCI/ADR cells to IC50 for Pgp deficient human MCF7 cells; format: functional; parameters: reference not given here
CFPAC-1 [12] = experiment: Antitumor activity against mdr1 expressing multidrug resistant human CFPAC1 cells xenografted Swiss mouse assessed as reduction in tumor volume at 20 mg/kg, iv administered for 3 days after 8 weeks; format: functional, organism-based; parameters: dose 20 mg/kg
Method in brief: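 CFPAC-1 (mdr1-high) pancreatic cells, 1 × 10^6 in 200 µL PBS, were injected into both flanks. Treatment began on day 19 at about 100 mm3. Dosing was iv by tail vein on days 19, 22 and 25 at 20 mg/kg each (60 mg/kg total). Stock was 30 mg/mL in Tween-80/ethanol 1:1, diluted in PBS to 0.2 mL. Caliper volume was V=0.4·l·w².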

BXPC-3 = experiment: Cytotoxicity against multidrug resistant human BxPC3 cells after 72 hrs by MTT assay; format: functional, cell-based; details: BXPC-3, 72 h
Method in brief: (§2)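 Pancreatic lines were cultured per ATCC, seeded at 2.5 × 10^4 cells/well and allowed to adhere overnight. The medium was replaced with drug diluted from a 10 mM DMSO stock, or vehicle, for 72 h, in triplicate, with at least three independent trials. MTT at 0.5 mg/mL was added for 3 h, formazan was dissolved in acidified isopropanol, and A570 was read. IC50 came from sigmoid-Emax nonlinear regression.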

MIA PaCa-2 = experiment: Cytotoxicity against multidrug resistant human MIAPaCa2 cells after 72 hrs by MTT assay; format: functional, cell-based; details: MIA PaCa-2, 72 h; method in brief: as §2
DLD-1 [13] = experiment: Antitumor activity against Pgp expressing multidrug resistant human DLD1 cells xenografted SCID mouse assessed as tumor growth delay at 40 mg/kg, iv administered for 3 days; format: functional; method in brief: as §1
DLD-1 [14] = experiment: Antitumor activity against Pgp expressing multidrug resistant human DLD1 cells xenografted SCID mouse assessed as tumor growth delay at 10 mg/kg, iv administered for 3 days; format: functional; method in brief: as §1
CFPAC-1 [15] = experiment: Cytotoxicity against multidrug resistant human CFPAC1 cells after 72 hrs by MTT assay; format: functional, cell-based; details: CFPAC-1, 72 h; method in brief: as §2
Bos taurus [16] = species: Bos taurus; experiment: Induction of calf brain tubulin polymerization at 10 uM after 12 mins in presence of GTP by spectrophotometric assay
Method in brief: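 Calf brain microtubule protein, 1 mg/mL in MES buffer with 3 M glycerol, was assembled at 37 °C with 1 mM GTP and 10 µM drug. Turbidity was followed at 350 nm. Tubulin stored in liquid nitrogen was centrifuged just before use and adjusted to 1 mg/mL. CaCl2 (6 mM) was added at 50 min to follow depolymerization.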

PANC-1 = experiment: Cytotoxicity against multidrug resistant human PANC1 cells after 72 hrs by MTT assay; format: functional, cell-based; details: PANC-1, 72 h; method in brief: as §2
DLD-1 [17] = experiment: Antitumor activity against Pgp expressing multidrug resistant human DLD1 cells xenografted SCID mouse assessed as tumor growth at 10 mg/kg, iv administered for 3 days after 167 days; format: functional, organism-based; parameters: dose 10 mg/kg; method in brief: as §1
[18] = Cytotoxicity against human primary pancreatic ductal cells after 72 hrs by MTT assay; format: cell-based

Row | SMILES | Activity (DLD-1 [1]) | IC50 [2] [nM] | IC50 [3] [nM] | IC50 [4] [nM] | IC50 [5] [nM] | IC50 (A2780) [nM] | Activity (DLD-1 [6]) [days] | Activity (Bos taurus [9]) | further results
1 | CC(=O)O[C@H]1C(=O)[C@@]2(C)[C@H]([C@H](OC(=O)c3ccccc3)[C@]3(O)C[C@H](OC(=O)[C@H](O)[C@@H](NC(=O)c4ccccc4)c4ccccc4)C(C)=C1C3(C)C)[C@]1(OC(C)=O)CO[C@@H]1C[C@@H]2O [PACLITAXEL] | inactive | 161 | 533 | 300 | 346 | 1.38 | 8 | – | Activity (Mus musculus): Non-toxic
2 | COC(=O)O[C@H]1C(=O)[C@@]2(C)[C@H]([C@H](OC(=O)c3cccc(OC)c3)[C@]3(O)C[C@H](OC(=O)[C@H](O)[C@H](C=C(C)C)NC(=O)OC(C)(C)C)C(C)=C1C3(C)C)[C@]1(OC(C)=O)CO[C@@H]1C[C@@H]2O | – | – | – | 1.4 | 1.6 | – | – | Active | IC50 (MCF7 [7]): 0.4 nM; IC50 [8]: 0.6 nM; Ratio IC50 (C6): 2.7; Activity (Bos taurus [10]): Active; Ratio IC50 (MCF7 [11]): 3.5
3 | CC(=O)O[C@@]12CO[C@@H]1C[C@H](O)[C@@]1(C)C(=O)[C@H](OC(=O)C3CC3)C3=C(C)[C@@H](OC(=O)[C@H](O)[C@H](C=C(C)C)NC(=O)OC(C)(C)C)C[C@@](O)([C@@H](OC(=O)c4ccccc4)[C@H]21)C3(C)C | Active | 3.94 | 9 | 3.9 | – | 0.44 | >150 | Active | Activity (CFPAC-1 [12]): Active; IC50 (BXPC-3): 1.04 nM; IC50 (MIA PaCa-2): 0.92 nM; Activity (DLD-1 [13]): >150 days; Activity (DLD-1 [14]): 37 days; IC50 (CFPAC-1 [15]): 0.83 nM; Activity (Bos taurus [16]): 90%; IC50 (PANC-1): 3.68 nM; Activity (DLD-1 [17]): inactive; Activity [18]: Non-toxic
